Experimental data of several laboratories.
Each line is one published result; the experiments were not run side by side.
Target: Serine/threonine-protein kinase 38-like (STK38L, Homo sapiens, UniProt Q9Y2H1)

SMILES | test | conditions | remaining binding [%]
c1cncc(-c2cccc(Nc3nccc(NC4CCCCC4)n3)c2)c1 | binding, competition with immobilised ligand | 10 µM | 100
c1cnn2ncc(-c3ccnc(N4CCC45COC5)n3)c2c1 | binding | 1 µM | 78
O=C(NC[C@@H]1[C@H]2CN(C(=O)OCc3cc(C(F)(F)F)cc(C(F)(F)F)c3)C[C@@H]12)c1ccc2[nH]nnc2c1 | cell-free assay, competition with immobilised ligand | 1 µM | 45
O=C(NCC1CCOCC1)c1n[nH]cc1NC(=O)c1c(F)cccc1F | binding, competition with immobilised ligand | 1 µM | 87
CN(c1nccc(-c2cnn3ncccc23)n1)C1CC1 | binding | 1 µM | 100
COc1cnc(Nc2cccc(S(N)(=O)=O)c2)nc1N1CCN(c2ccccc2)CC1 | binding, competition with immobilised ligand | 1 µM | 96
COc1ccnn2ncc(-c3ccnc(N(C)C)n3)c12 | binding | 1 µM | 96
Cc1nccc(COC(=O)N2C[C@@H]3[C@@H](CNC(=O)c4ccc5[nH]nnc5c4)[C@@H]3C2)n1 | cell-free assay, competition with immobilised ligand | 1 µM | 70
FC(F)(F)Oc1cccc(-c2cnc3ccc(-c4ccncc4)nn23)c1 | cell-free assay, competition with immobilised ligand | 5 µM | 89
CN(C)C(=O)Cn1cc(-c2nc(C3(c4ccc(-c5cnc(N)nc5)cc4)CC3)no2)cn1 | cell-free assay, competition with immobilised ligand | 1 µM | 81
C=CC(=O)N1CCC(C(=O)NCC(=O)N2CCN(c3nc(-c4cnc(N)nc4C(F)F)nc(N4CCOCC4)n3)CC2)CC1 | binding, competition with immobilised ligand | 1 µM | 97
CC(C)(O)c1cncc(-c2nc3ccc(F)cc3n2C2CC2)c1 | cell-free assay, competition with immobilised ligand | 1 µM | 100
C[C@H]1CCN(c2nccc(-c3cnn4ncccc34)n2)C1 | binding | 1 µM | 83
Cc1cc(NC(=O)c2cccc(S(F)(F)(F)(F)F)c2)cc(-n2ccn3nc(-c4cccnc4)cc23)c1 | cell-free assay, competition with immobilised ligand | 1 µM | 100
CN(C)c1nccc(-c2cnn3ncccc23)n1 | binding | 1 µM | 85
O=C(NCCCN1CCOCC1)c1ccc(Nc2nccc(-c3cc4ccccc4s3)n2)cc1 | binding, competition with immobilised ligand | 1 µM | 100
COc1ccc2c(c1)O[C@@H](c1ccc(OC)c(OC)c1)C[C@H]2NC(=O)C1(c2ccc3c(c2)OC(F)(F)O3)CC1 | cell-free assay, competition with immobilised ligand | 1 µM | 100
COc1cnc(Nc2cccc(S(N)(=O)=O)c2)nc1N1CCN(c2ccccc2)C(=O)C1 | binding, competition with immobilised ligand | 1 µM | 100
O=C(c1ccc(Nc2nccc(-c3cc4ccccc4s3)n2)cc1)N1CCC(N2CCCC2)CC1 | binding, competition with immobilised ligand | 1 µM | 94
COc1cccc(CNC(=O)c2nc3scc(COCc4ccc(C(=O)O)cc4)c3c(=O)[nH]2)c1 | cell-free assay, competition with immobilised ligand | 1 µM | 87.7
O=C(c1ccc(Nc2ncc(Cl)c(-c3cc4ccccc4s3)n2)cc1)N1CCC(N2CCCC2)CC1 | binding, competition with immobilised ligand | 1 µM | 74
N[C@H]1CCN(c2nccc(-c3cnn4ncccc34)n2)C1 | binding | 1 µM | 100
